# Assay results published in ChEMBL document CHEMBL2417516, “Metallo-β-lactamase inhibitory activity of 3-alkyloxy and 3-amino phthalic acid derivatives and their combination effect with carbapenem” (Bioorg Med Chem, 2013).
# Activity calls are given as the source filed them. The rule behind the calls is not given here.
# What was measured:
# Pseudomonas aeruginosa [1] = assay: Antibacterial activity against Pseudomonas aeruginosa PAO1 pMS363 at 50 ug/ml by microbroth dilution method in presence of biapenem; assay type: functional, organism-based
# Pseudomonas aeruginosa [2] = assay: Antibacterial activity against mexAB-deleted Pseudomonas aeruginosa KG5002/pMS363 at 50 ug/ml by microbroth dilution method in presence of biapenem; assay type: functional, organism-based
# Metallo beta-lactamase = Metallo beta-lactamase (Pseudomonas aeruginosa, UniProt Q6TUJ4); assay: Inhibition of carbapenems-resistant Pseudomonas aeruginosa MSC15369 metallo-beta-lactamase IMP1 expressed in Escherichia coli DH5[alpha] using nitrocefin as substrate after 20 mins by spectrophotometry
# Sequence of Metallo beta-lactamase (Q6TUJ4 whole entry): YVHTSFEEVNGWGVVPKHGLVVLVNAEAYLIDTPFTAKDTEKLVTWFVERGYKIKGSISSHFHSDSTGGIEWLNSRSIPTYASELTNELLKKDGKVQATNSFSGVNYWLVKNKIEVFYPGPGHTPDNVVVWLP
# Method in brief: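 IMP-1 was expressed in E. coli DH5 with 0.5 mM IPTG induction for 3 h at room temperature, and the soluble enzyme was purified from cell extracts on Ni-NTA. Inhibitors were incubated with 1.0 nM IMP-1 for 20 min at room temperature, and IC50 values were determined.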
# Pseudomonas aeruginosa [3] = assay: Antibacterial activity against Pseudomonas aeruginosa clinical isolates producing IMP-1 by microbroth dilution method in presence of meropenem; assay type: functional, organism-based
# Method in brief: (§1)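 Minimum inhibitory concentrations were determined by broth microdilution following CLSI guidance, with Mueller–Hinton II broth as the test medium.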
# Pseudomonas aeruginosa [4] = assay: Antibacterial activity against Pseudomonas aeruginosa clinical isolates producing IMP-1 by microbroth dilution method in presence of ceftazidime; assay type: functional, organism-based; method in brief: as §1
# Pseudomonas aeruginosa [5] = assay: Antibacterial activity against Pseudomonas aeruginosa clinical isolates producing IMP-1 by microbroth dilution method in presence of biapenem; assay type: functional, organism-based; method in brief: as §1
# Pseudomonas aeruginosa [6] = assay: Antibacterial activity against Pseudomonas aeruginosa PAO1 pMS363 by microbroth dilution method; assay type: functional
# Method in brief: (§2)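 MIC determined by broth microdilution following CLSI guidance, with Mueller–Hinton II broth as the test medium.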
# Pseudomonas aeruginosa [7] = assay: Antibacterial activity against mexAB-deleted Pseudomonas aeruginosa KG5002/pMS363 by microbroth dilution method; assay type: functional; method in brief: as §2
SMILES,Activity (Pseudomonas aeruginosa [1]),Activity (Pseudomonas aeruginosa [2]),IC50 (Metallo beta-lactamase) [µM],other results
COC1CCN(c2cccc(C(=O)O)c2C(=O)O)CC1,Active,Active,3.7,
CN(C)c1cccc(C(=O)O)c1C(=O)O,Active,Active,94.5,
O=C(O)c1cccc(OCCCO)c1C(=O)O,Active,Active,21.4,
O=C(O)c1cccc(N2CCC(O)CC2)c1C(=O)O,Active,Active,2.7,Activity (Pseudomonas aeruginosa [3]): Dose-dependent effect; Activity (Pseudomonas aeruginosa [4]): Dose-dependent effect; Activity (Pseudomonas aeruginosa [5]): Dose-dependent effect
CCCCNc1cccc(C(=O)O)c1C(=O)O,,,13.1,
O=C(O)c1cccc(N2CCC(CCO)CC2)c1C(=O)O,Active,Active,25.6,
O=C(O)c1cccc(N2CCCCC2)c1C(=O)O,Active,Active,10.8,
COc1cccc(C(=O)O)c1C(=O)O,,,142,
O=C(O)c1cccc(N2CCC(CO)CC2)c1C(=O)O,Active,Active,2.6,
O=C(O)c1cccc(OCc2ccccc2)c1C(=O)O,,,7.4,
O=C(O)c1cccc(-c2ccc(O)cc2)c1C(=O)O,,,1.55,
O=C(O)c1cccc(OCCCC2CCCCC2)c1C(=O)O,inactive,,2,
O=C(O)CCCCOc1cccc(C(=O)O)c1C(=O)O,Active,,18.8,
O=C(O)c1cccc(N2CCCC2)c1C(=O)O,Active,Active,2.8,
O=C(O)c1cccc(OCCO)c1C(=O)O,Active,Active,47.8,
C[C@@H](O)[C@H]1C(=O)N2C(C(=O)[O-])=C(SC3Cn4cnc[n+]4C3)[C@H](C)[C@H]12 (stereo not given in full) [BIAPENEM],,,,MIC (Pseudomonas aeruginosa [6]): 64 mg/L; MIC (Pseudomonas aeruginosa [7]): 64 mg/L
O=C(O)c1cccc(OCCCc2ccccc2)c1C(=O)O,inactive,Active,1.7,
O=C(O)c1cccc(O)c1C(=O)O,,,> 300,
O=C(O)c1cccc(N2CCC(O)(c3ccccc3)CC2)c1C(=O)O,Active,Active,2.3,
O=C(O)c1cccc(N2CCCC(CO)C2)c1C(=O)O (stereo not given),Active,Active,2.1,
CCCCOc1cccc(C(=O)O)c1C(=O)O,,,5.1,
O=C(O)c1cccc(N2CCCC(O)C2)c1C(=O)O (stereo not given),Active,Active,2.7,
Nc1cccc(C(=O)O)c1C(=O)O,,,300,
